# NPY-Y1 PAM-ag: human NPY-Y1 potentiation or agonism, primary screen. P25929. NPY-Y1 expressing cells, potentiator/agonist activation. activation, % at 3.6 µM. hit rate 0.37% among 220,000. AID 1304; in the data active = activation above about 33%, passing the limit was not always enough;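 also: cells stimulated with NPY at EC10 then isoproterenol at EC100; 0% = low agonist plus stimulus and 100% = saturating agonist plus stimulus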
# NPY2 pot ag: potentiates or activates human NPY-Y2 receptor | P49146 | cells expressing NPY-Y2, potentiator/agonist read-out | activation, % at 3.6 µM | hit rate 0.45% among 220,000; in the data active = activation above about 27%;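 also: cells stimulated with NPY near EC25 plus isoproterenol at EC100; 0% = vehicle plus submaximal agonist and 100% = vehicle plus saturating agonist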
# Target sequence (P49146 whole entry, looked up): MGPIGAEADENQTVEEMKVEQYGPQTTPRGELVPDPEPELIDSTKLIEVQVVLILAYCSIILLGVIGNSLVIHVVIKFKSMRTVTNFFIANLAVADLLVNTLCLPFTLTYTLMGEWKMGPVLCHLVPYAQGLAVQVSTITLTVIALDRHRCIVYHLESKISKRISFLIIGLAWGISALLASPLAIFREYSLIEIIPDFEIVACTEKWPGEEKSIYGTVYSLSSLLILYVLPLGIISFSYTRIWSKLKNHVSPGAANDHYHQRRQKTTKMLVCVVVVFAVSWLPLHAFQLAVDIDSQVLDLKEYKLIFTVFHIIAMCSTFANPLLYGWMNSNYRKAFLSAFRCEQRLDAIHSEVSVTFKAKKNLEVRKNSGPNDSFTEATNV
# NPY Y2 blocker: antagonists of human neuropeptide Y receptor Y2; AID 793; inhibition, % at 2.7 µM; hit rate 0.99% among 140,000; P49146; NPY-Y2 expressing cells, antagonist mode; in the data active = inhibition above about 17%;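 also: 0% = vehicle with agonist challenge and 100% = reference antagonist with challenge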
# NPY Y1 blocker: blocks the human neuropeptide Y Y1 receptor; P25929; HEK293-CNG Y1 cells, membrane potential fluorescence; NPY at EC95, then isoproterenol; inhibition, % at 3.6 µM; hit rate 1% among 200,000;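 active = inhibition above the campaign mean inhibition of all tested compounds plus 3 SD, cut at about 20% in these data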;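 also: 0% = DMSO wells given NPY plus isoproterenol and 100% = isoproterenol alone without NPY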
#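 Assay system: HEK293 Y1/CNG channel cell line; Doses: single compound dose of 3.6 µM, 0.4% DMSO; Timing: dye 3 h, compound 60 min room temperature, stimulation 45 min; Technique: Membrane-potential fluorescent dye readout; Measure: % inhibition of NPY effect.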
# NPY1 antag ctr: human NPY-Y1 antagonism in NPY-Y2 counter-screen; shares compounds with NPY Y2 blocker; cell-based NPY-Y1 antagonism counterscreen; inhibition, % at 3.6 µM; hit rate 19% among 710; AID 1256; in the data active = inhibition above about 20%;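 also: cells challenged with NPY then isoproterenol with cAMP sensed through a CNG channel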
# NPY2 antag conf: confirmation of human neuropeptide Y receptor Y2 antagonists; shares compounds with NPY Y2 blocker; HEK293 NPY-Y2 CNG channel, membrane potential fluorescence; inhibition, % at 2.8 µM; hit rate 32% among 710;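 active = mean inhibition of triplicate wells above the hit cutoff set in the primary screen, cut at about 17% in these data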;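 also: 0% = DMSO with NPY challenge and 100% = BIIE0246 high control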
# Numbers without * were called inactive; x = no result given; ! = repeats disagree. This is a sample that favours compounds with a hit; in the whole collection about 1.8% have one here.
SMILES,NPY-Y1 PAM-ag,NPY2 pot ag,NPY Y2 blocker,NPY Y1 blocker,NPY1 antag ctr,NPY2 antag conf
Cc1cc(=O)oc(C)c1C(=O)Nc1cccc(F)c1,9,12,x,x,x,x
CCCc1cc(-c2n[nH]c(=S)n2C(C)c2ccccc2)cs1 (stereo unspecified),-10,-21,20*,18,15,11
CCOC(=O)C1=NN(c2cccc(C)c2)C2(S1)SC(C(C)=O)=C(C)N2c1ccccc1 (stereo unspecified),-30,-11,32*,29*,x,x
Clc1ccccc1CSc1nnc(/C=C/c2ccccc2)o1,-19,-10,20*,11,20,21*
O=C(O)c1ccc2c(c1)SC1=NS(=O)(=O)CCN12,11,-13,x,x,x,x
Cc1cc(C)nc(N2CCCC(C(=O)NNC(=O)c3ccncc3)C2)n1 (stereo unspecified),-7,-6,x,x,x,x
Clc1ccc(-c2nnc(CSc3nnc(-c4cccs4)n3Cc3ccccc3)o2)cc1,-12,19,25*,15,23*,5
OCc1cc(C(O)CNCCCCCCOCCCCc2ccccc2)ccc1O (stereo unspecified),78*,86*,x,-11,x,x
Nc1nonc1-c1nc2ccccc2n1Cc1ccc(F)cc1Cl,-61,-27,25*,16,45*,51*
CN(C)S(=O)(=O)N1CCN(c2ccc([N+](=O)[O-])c(N3CCCCC3)c2)CC1,18,4,x,-3,x,x
O=C(CCc1ccccc1)c1nnc(-c2ccccc2)o1,-17,1,x,6,x,x
COc1cc(-c2nc(CN(C)C(C)c3ccncn3)c(C)o2)ccc1F (stereo unspecified),-2,2,x,2,x,x
COc1ccc(/C=N/NC(=O)c2cccc(Br)c2)cc1COc1ccccn1,4,-19,x,x,x,x
COCCN(CCOC)C(=O)COC(=O)c1ccc(Cl)c(S(=O)(=O)N(C)c2ccccc2)c1,0,4,x,8,x,x
CC(C)Cn1c(/C=C/c2ccccc2)nc2ccccc21,-35,-18,18*,9,13,16
CCCCn1c(SCC(=O)Nc2ccccc2C(F)(F)F)nc2ccsc2c1=O,24,16,29*,12,14,13
COc1ccc(Cc2nc(C(=O)Nc3ccccc3)cs2)cc1,-18,-12,18*,14,7,9
COc1ccccc1NC(=O)CSc1nc2c(sc3ccccc32)c(=O)n1CCN(C)C,0,-8,x,6,x,x
Cn1ccnc1C1CCCCN1Cc1nc(Cc2ccccc2F)no1 (stereo unspecified),8,-3,x,8,x,x
COc1ccc(-n2c(COc3cccc4ccccc34)nnc2SCC#N)cc1,-17,-3,18*,16,6,6
CCCCSc1nnc(-c2ccc(C)cc2)c2ccccc12,8,2,18*,7,9,13
O=C1c2ccccc2C(=O)N1CCCCN(C(=O)c1cc([N+](=O)[O-])cc([N+](=O)[O-])c1)c1ccc(Cl)cc1,-4,-11,0,4,x,x
COC(=O)c1c(-c2ccc(F)cc2)csc1NC(=O)c1ccco1,-6,-10,25*,11,11,12
O=c1cc2c(=O)oc3cc(O)c(O)oc3c2c(O)c1O,2,-4,x,x,x,x
CCS(=O)(=O)N1Cc2ccccc2CC1C(=O)Nc1nc2ccc(C)cc2s1 (stereo unspecified),46*,31*,-4,-9,x,x
SMILES,NPY-Y1 PAM-ag,NPY2 pot ag,NPY Y2 blocker,NPY Y1 blocker,NPY1 antag ctr,NPY2 antag conf
O=C(O)CCc1ccc(-c2ccc(Cl)cc2)o1,-36,-29,15,17,x,x
CC(C)NCC(O)COc1ccc(CC(N)=O)cc1 (stereo unspecified),14,15,2,-1,x,x
Cc1ccc(OCCCCN(C)Cc2ccccc2)c(Br)c1,-41,-16,18*,11,13,18*
CCOC(=O)CN(C(=O)CSc1nnc(COc2ccc(OC)cc2)n1C)c1ccccc1,112*,103*,0,-14,x,x
Cc1ccc2cccc(NC(=S)NC(=O)c3ccccc3)c2n1,-48,-51,22*,14,20*,43*
Cc1cccc(C)c1NC(=O)C1(N(Cc2ccco2)C(=O)c2ccccn2)CCCC1,-18,-3,5,10,x,x
